Compound activity as filed in PubChem BioAssay.
CYP2C19 inh: human CYP2C19 inhibition | inhibition, % at 5 µM | hit rate 21% among 96,000 | AID 778 | CYP2C19 Supersomes, luciferin-H EGE luminescence, 30 min;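 active = CYP2C19 inhibition above a set limit at 5 µM in the primary screen, cut at about 50% in these data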;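 note: plate controls were negative control wells for no effect and 2.5 mM tranylcypromine positive control for full effect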
CYP2C9 activ: CYP2C9 (human) activation | recombinant CYP2C9, luciferin-H conversion, luminescence; hits give high values; factor 1 = untreated enzyme, 0 = blocked | hit rate 1.4% among 96,000 | activation factor at 5 µM | AID 1024 | P11712;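 active = activation factor of 2 or more for CYP2C9 at a 5 µM dose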;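 note: 0 = sulfaphenazole-blocked wells and 1 = vehicle-only wells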
Target sequence (P11712 whole entry, looked up): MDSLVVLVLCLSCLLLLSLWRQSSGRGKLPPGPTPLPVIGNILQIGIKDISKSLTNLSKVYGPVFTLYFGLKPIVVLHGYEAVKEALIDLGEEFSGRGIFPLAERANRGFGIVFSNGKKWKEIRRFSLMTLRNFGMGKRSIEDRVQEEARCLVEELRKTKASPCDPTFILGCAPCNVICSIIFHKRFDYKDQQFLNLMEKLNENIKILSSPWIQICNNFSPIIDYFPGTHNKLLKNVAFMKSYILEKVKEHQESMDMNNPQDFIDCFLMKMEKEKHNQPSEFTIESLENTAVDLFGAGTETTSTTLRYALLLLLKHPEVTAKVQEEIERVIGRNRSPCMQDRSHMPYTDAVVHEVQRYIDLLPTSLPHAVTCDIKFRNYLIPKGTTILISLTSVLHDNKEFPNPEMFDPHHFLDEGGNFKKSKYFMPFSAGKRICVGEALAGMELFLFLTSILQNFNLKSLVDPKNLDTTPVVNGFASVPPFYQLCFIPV
tolC growth inh: E. coli tolC mutant growth inhibition | E. coli BW25113 tolC mutant growth, OD615 | growth inhibition, % at 10 µM (by protocol) | hit rate 2.2% among 65,000 | AID 573;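 active = growth inhibition at or above a cutoff equal to the mean over every tested compound plus 3 SD, cut at about 60% in these data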;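 note: growth measured after 20 h incubation at 37 °C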
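Test system: tolC-deleted E. coli BW25113; medium: LB with kanamycin 50 µg/mL; compound: single-point testing at 10 µM; incubation: 20 h compound exposure of bacteria at 37 °C; signal: OD at 615 nm; evaluation: growth inhibition in percent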
CYP2C9 inh: blocks human cytochrome P450 2C9 | CYP2C9 Supersomes, luciferin-H conversion, luminescence | inhibition, % at 5 µM | hit rate 20% among 96,000 | AID 777;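 active = blocking of liver enzyme CYP2C9 beyond about 50% at 5 µM, limit read from the data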
CYP2C19 activ: activators of human cytochrome P450 2C19; 96,000 tested, under 10 active; activation factor at 5 µM; recombinant CYP2C19, luciferin-H EGE luminescence; hits give high values; 0 = fully inhibited enzyme, 1 = untreated enzyme;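 active = activation factor of at least 2 at 5 µM in the primary screen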;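 note: 0 = wells with 2.5 mM tranylcypromine and 1 = vehicle-only wells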
Ecoli WT expand: blocks growth of wild type E. coli BW25113; growth inhibition, % at 100 µM; hit rate 0.15% among 98,000; AID 710; OD600 absorbance;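 active = growth inhibition above about 50% at one test dose, limit read from the data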;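 note: growth measured after 20 h incubation at 37 °C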
* hit, by the source's call; / = no result shown. Compounds with a hit are over-represented: about 29% of the library has one in this group of screens.

SMILES	CYP2C19 inh	CYP2C9 activ	tolC growth inh	CYP2C9 inh	CYP2C19 activ	Ecoli WT expand
Cc1cc(NC(=O)CCOc2ccccc2)no1	26	0.8	-14	18	0.7	/
COc1ccc(S(=O)(=O)N2CCCN(CC(=O)Nc3ccc(OC)c(Cl)c3)CC2)cc1	59*	1.1	32	-6	0.4	-15
CC(C)(C)n1nc2c(c1NC(=O)COc1ccc3ccccc3c1)CS(=O)(=O)C2	41	0.7	/	28	0.6	-7
COC(=O)C1=C(C)NC2=C(C(=O)CC(C)(C)C2)C1c1cccc(C)n1 (stereo not drawn)	-6	1.1	-7	-15	1.1	-2
COC(=O)C1=C(C)N(Cc2ccc(OC)c(OC)c2)C(=O)C1	20	1	/	-3	0.8	-3
CN1c2ccccc2C(O)=C(C(=S)Nc2ccc(F)c(Cl)c2)S1(=O)=O	-6	0	/	96*	1.1	5
O=C(CSc1nc2ccccc2c(=O)n1NC(=O)Cc1ccccc1)NCc1ccccc1Cl	90*	0.1	/	94*	0.1	-14
CCOC(=O)c1cnc2ccc(Br)cc2c1NCC(C)O (stereo not drawn)	11	0.8	5	16	0.9	/
Cc1cc(C)n(Cc2ccccc2F)c(=O)c1C#N	/	/	0	/	/	/
O=C(O)CCCC(=O)Nc1ccc(Cl)c(Cl)c1	6	1.1	-25	-13	0.9	-9
CC(C)=C1C2CCC1C1C(=O)N(c3nc(-c4ccc(F)cc4)c(C)s3)C(=O)C21 (stereo not drawn)	24	1.7	/	-74	0.8	-12
COc1ccc(S(=O)(=O)Cc2ccc(C(=O)NCc3ccccn3)o2)cc1	3	0.7	-8	33	1	7
c1ccc(-c2cccc(-c3ccccn3)n2)nc1	2	0.9	73*	6	1	68*
CCn1c(SCC(=O)NCc2ccc(F)cc2)nc2c(c1=O)SC(C)C2 (stereo not drawn)	6	0.4	10	63*	0.9	-6
O=C(CCCCCN1C(=O)c2ccccc2C1=O)NC1CCCC1	78*	0.1	-11	89*	0.2	4
CCOC(Cn1c(CCCO)nc2ccccc21)OCC	9	1.1	/	-9	0.9	6
COc1ccc(C(NC(=O)c2ccc(-c3ccccc3)cc2)c2ccccc2)cc1 (stereo not drawn)	9	1	/	0	0.9	-10
COC(=O)c1nnn(-c2nonc2N)c1CN1CCc2ccccc21	96*	0.3	11	72*	0	3
Cc1noc(C)c1S(=O)(=O)N(C)CC(=O)Nc1ccc(F)cc1	26	0.6	/	36	0.7	-1
O=S(=O)(NCc1ccccc1)c1cnc[nH]1	62*	0.1	-14	95*	0.4	7
CCc1cc(-c2n[nH]c(C)c2Oc2ccc(C(C)C)cc2)c(O)cc1O	67*	0.2	/	83*	0.3	17
Cc1ccc(-c2cc(C(=O)N/N=C/c3c(C)nn(-c4ccccc4)c3C)[nH]n2)cc1	29	0.8	/	25	0.7	-6
O=C(c1ccc(Cl)cc1)N1CCC(O)(CSc2ccccc2)CC1	54*	0.6	/	40	0.5	3
O=S(=O)(c1cccs1)N1CN(Cc2cccs2)c2nc3ccccc3nc21	93*	0.2	56	79*	0.1	-26
Clc1ccc2[nH]cc(-c3nnnn3-c3ccccc3)c2c1	37	0.7	/	34	0.6	-1
SMILES	CYP2C19 inh	CYP2C9 activ	tolC growth inh	CYP2C9 inh	CYP2C19 activ	Ecoli WT expand
CC1CCCCC1NC(=O)COC(=O)c1ccc(N(C)C)cc1 (stereo not drawn)	91*	0.6	/	41	0.1	8
COc1cc(NC(=O)CN(c2ccc(C)cc2)S(=O)(=O)c2c(C)n[nH]c2C)cc(OC)c1	82*	0.2	17	84*	0.2	-9
CCC(=O)N1CCN(C(=O)CC)C1c1ccccc1	5	1	-8	-1	0.9	-6
COc1ccc(CC(=O)Nc2cccc(/C(C)=N/NC(=O)c3cccc([N+](=O)[O-])c3)c2)cc1	1	0.6	/	38	1	-5
C=COCCNC(=O)Nc1ccc(Cl)cc1Cl	10	0.9	0	9	0.9	5
O=S(=O)(NCCc1csc(-c2ccc(C(F)(F)F)cc2)n1)c1ccc2c(c1)OCCO2	38	1.2	/	-21	0.6	-22
Cc1ccc(Cn2ccc(NC(=O)c3cc(C)on3)n2)cc1	70*	0.4	/	62*	0.3	8
O=c1[nH]c2c(cc1CNCCN1CCOCC1)c(-c1cccc(F)c1)nn2-c1ccccc1	4	0.8	42	20	1	/
